PubChem BioAssay
Inconclusive results are not listed.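 The calls were made as follows, unless noted: active = viability increase at or above a cutoff of the median across tested compounds plus 3 SD (cut at about 8.5% in these data, passing the limit was not always enough); inconclusive = some gains above the cutoff, reason not given; inactive = the rest.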

Key:
[1] = S. cerevisiae growth inhibition in permissive medium (OD615), pilot counter-assay for S. cerevisiae lifespan shortening project, permissive growth control (AID 705;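 active = growth inhibition above 25% in both replicates, a cutoff set 3 SD above the mean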); conditions: OD615, 24 h, at 10 µM, active compounds read high
Procedure, shortened: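 System: S. cerevisiae with engineered DeaD lifespan system / Measured by: absorbance (optical density) at 615 nm / Read-out: reduction in yeast growth (OD615) / Times: 4 h cell pre-growth, 24 h exposure at 30 °C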

[2] = S. cerevisiae growth inhibition in restrictive medium, OD615, pilot screen, restrictive growth control, yeast lifespan reduction project (AID 706;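 active = growth inhibition above a set limit, 3 SD over mean compound inhibition, in both replicates, cut at about 43% in these data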;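 also: modified DeaD lifespan yeast strain shifted to restrictive glucose medium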); conditions: OD615, 48 h, at 10 µM, active compounds read high
Procedure, shortened: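 System: Engineered S. cerevisiae DeaD strain | Buffer or medium: Glucose-based CSMM-D restrictive medium | Schedule: 4 h pre-incubation, 48 h exposure at 30 °C | Technique: Optical density at 615 nm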

[3] = doxorubicin toxicity protection in MRP-1 cells – H69AR cells, CellTiter-Glo, duplicate, MRP-1 activator project, pilot screen (AID 807); conditions: H69AR viability with doxorubicin, CellTiter-Glo luminescence; at 10 µM; active compounds read high;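 also: compound pretreatment 18-22 h then 72 h combined with doxorubicin; 0% = doxorubicin alone and 100% = vehicle without doxorubicin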
[4] = viability of HCT116 without oncogenic beta-catenin – human colon tumor cells, pilot screen (AID 823;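 active = cell viability at or below a set limit in both duplicate runs, the limit being the all-compound median minus 4 SD, cut at about 23% in these data, passing the limit was not always enough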;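 also: 0% = wells killed by 20 µM Hyamine and 100% = untreated DMSO cell wells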); conditions: HCT116 beta-catenin knockout viability, CellTiter-Glo, 60 h; at 10 µM; active compounds read low
[5] = viability of PTEN-null HCT116 cells – cell-based, HCT116 clonal line, CellTiter-Glo, pilot screen (AID 824;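 active = viability at or below 27.92% in each of two runs, the all-compound median minus 4 SD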;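 also: 0% = 20 µM Hyamine control and 100% = vehicle cell control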); conditions: HCT116 PTEN-deleted viability, 60 h, at 10 µM, active compounds read low
[6] = RAM pathway blockade in budding yeast – dse1pr::URA3 reporter, 5-FOA selection, pilot screen (AID 869;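 active = inhibition over a set limit, the all-compound mean plus 3 SD, in both replicate runs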;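 also: 0% = DMSO wells with no growth and 100% = 10 µM 1-NA-PP1 with full growth; RAM network block rescues cells from 5-FOA so hits raise OD615 growth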); conditions: S. cerevisiae dse1pr::URA3 5-FOA growth, OD615, 2 d; at 10 µM; active compounds read high; strain carries analog-sensitive mutant Cbk1 kinase
[7] = RAM signaling pathway blockade in yeast – S. cerevisiae, Pdr1DBD-CYC8 efflux-inhibited sensitized strain, primary screen (AID 1298;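 active = RAM network inhibition above 8.4% in each of two replicates, 3 SD over the compound average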;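 also: 0% = DMSO untreated cells without growth and 100% = 10 µM 1-NA-PP1 full growth; higher means more yeast growth rescued from 5-FOA killing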); conditions: S. cerevisiae cbk1-as DSE1-URA3 strain, 5-FOA growth OD615, 2 d; at 50 µM; active compounds read high

COc1ccc(C(=O)Nc2cc(=O)n(C)c(=O)n2C)cc1OC
inactive: growth inhibition [1] -0.79% | growth inhibition [2] 6.3% | viability increase [3] -1.84% | viability [4] 104% | viability [5] 94.2% | inhibition [6] 1.09% | RAM network inhibition [7] -1.14%

Cc1ccc(CC2C(=O)N(c3ncccn3)C(=O)C2C)cc1 (stereo unspecified)
inactive: growth inhibition [1] -5.95% | growth inhibition [2] -9.6% | viability increase [3] 0.74% | viability [4] 104% | viability [5] 93.1% | inhibition [6] 0.685% | RAM network inhibition [7] 1.72%

CCOC(=O)N1CCc2c(sc(NC(=O)c3ccc(S(=O)(=O)N4CCCC4)cc3)c2C#N)C1
inactive: growth inhibition [1] -3.65% | growth inhibition [2] -5.41% | viability increase [3] -1.2% | viability [4] 99.1% | viability [5] 85% | inhibition [6] 2.04% | RAM network inhibition [7] 5.32%

Cc1onc(-c2ccccc2Cl)c1C(=O)OCN1C(=O)c2ccccc2C1=O
inactive: growth inhibition [1] -16.8% | growth inhibition [2] -12.5% | viability increase [3] -2.89% | viability [4] 90% | viability [5] 99% | inhibition [6] 0.93% | RAM network inhibition [7] 5.34%

O=C(Cn1c(=O)sc2ccccc21)N1CCOCC1
inactive: growth inhibition [1] -1.21% | growth inhibition [2] -4.46% | viability increase [3] -1.06% | viability [4] 95.5% | viability [5] 102% | inhibition [6] 0.485% | RAM network inhibition [7] 0.67%

CCOc1cc(-c2nc(-c3ccncc3)no2)cc(OCC)c1OCC
inactive: growth inhibition [1] -5.04% | growth inhibition [2] -6.19% | viability increase [3] -5.6% | viability [4] 60.1% | viability [5] 65% | inhibition [6] 1.08% | RAM network inhibition [7] 5.16%

CC1CN(c2ncnc3c2cnn3-c2ccc(Cl)cc2)CC(C)O1 (stereo unspecified)
inactive: growth inhibition [1] -3.73% | growth inhibition [2] -8.06% | viability increase [3] 3.8% | viability [4] 100% | viability [5] 88.4% | inhibition [6] 1.4% | RAM network inhibition [7] 3.95%

CCOc1ccc(C2CC(c3ccc(CC)cc3)Nc3nc(N)nn32)cc1 (stereo unspecified)
inactive: growth inhibition [1] 13.7% | growth inhibition [2] 21.5% | viability increase [3] 5.61% | viability [4] 97.5% | viability [5] 90.2% | inhibition [6] 0.69% | RAM network inhibition [7] 8.15%

O=C(Nc1ccccc1)C1CC=CCC1C(=O)OCC1CCCO1 (stereo unspecified)
inactive: growth inhibition [1] -9.52% | growth inhibition [2] -20.7% | viability increase [3] 0.15% | viability [4] 102% | viability [5] 102% | inhibition [6] 2.69% | RAM network inhibition [7] 0.98%

CCOCCOC(=O)C1=C(C)NC2=C(C(=O)CC(c3cccs3)C2)C1c1ccsc1 (stereo unspecified)
inactive: growth inhibition [1] -1.18% | growth inhibition [2] 2.17% | viability increase [3] -1.94% | viability [4] 93.5% | viability [5] 89.2% | inhibition [6] 2.27% | RAM network inhibition [7] 6.89%

COc1ccc(C(=O)Nc2cc3c(cc2C#N)OCO3)cc1S(=O)(=O)N1CCN(C)CC1
inactive: growth inhibition [1] -18.3% | growth inhibition [2] -21.2% | viability increase [3] 1.53% | viability [4] 100% | viability [5] 101% | inhibition [6] 0.975% | RAM network inhibition [7] 5.27%

Cc1cccc(NC(=O)CSc2nnc(-c3ccccc3)n2N)c1C
inactive: growth inhibition [1] -9.02% | growth inhibition [2] -15.1% | viability increase [3] -2.08% | viability [4] 94.4% | viability [5] 90.2% | inhibition [6] 1.85% | RAM network inhibition [7] 0.16%

Cc1cc(NS(=O)(=O)c2ccc(NC(=O)c3cnc4scc(C)n4c3=O)cc2)nc(C)n1
inactive: growth inhibition [1] -8.46% | growth inhibition [2] -14.3% | viability increase [3] -2.16% | viability [4] 102% | viability [5] 98.5% | inhibition [6] 1.31% | RAM network inhibition [7] 4.17%

O=c1cc(O)sc2ccccc12
inactive: growth inhibition [1] -4.72% | growth inhibition [2] -8.78% | viability increase [3] -2.09% | viability [4] 96.4% | viability [5] 94.4% | inhibition [6] 0.79% | RAM network inhibition [7] -0.87%

O=C(N1CCOCC1)N1CCN(c2ccccc2F)CC1
inactive: growth inhibition [1] -0.135% | growth inhibition [2] 0.07% | viability increase [3] -2.64% | viability [4] 97.9% | viability [5] 99.7% | inhibition [6] 0.325% | RAM network inhibition [7] 4.21%

CC1=C(C(N)=O)C(c2ccccc2)n2nc(-c3cccc(C)c3)nc2N1 (stereo unspecified)
inactive: growth inhibition [1] 3.1% | growth inhibition [2] 2.56% | viability increase [3] -2.74% | viability [4] 98.9% | viability [5] 97.1% | inhibition [6] 0.79% | RAM network inhibition [7] 3.91%

Cc1[nH]c2ccc(-c3n[nH]c(=S)n3C)cc2c1C
inactive: growth inhibition [1] -4.45% | growth inhibition [2] -17.6% | viability increase [3] 0.84% | viability [4] 98.9% | viability [5] 93.3% | inhibition [6] 1.31% | RAM network inhibition [7] 0.57%

CCN1C(=O)c2ccccc2S(=O)c2ccc(C(=O)N3CCCC3)cc21 (stereo unspecified)
inactive: growth inhibition [1] -3.58% | growth inhibition [2] 3.54% | viability increase [3] -1.58% | viability [4] 93.3% | viability [5] 88.9% | inhibition [6] 1.16% | RAM network inhibition [7] -1.72%
